Data reported in publication PMC10694825 (The journal of physical chemistry. B, 2023).
Substitutions are numbered along the chain they refer to. Like-named read-outs stand apart in the source and are kept apart here.

Columns and labels:
[1] = biological target: T1, PTP1B (Homo sapiens, UniProt P18031); assay: pNPP enzyme kinetics, inhibition by amorphadiene; format: biochemical; settings: this study
T1 sequence (P18031 1-321): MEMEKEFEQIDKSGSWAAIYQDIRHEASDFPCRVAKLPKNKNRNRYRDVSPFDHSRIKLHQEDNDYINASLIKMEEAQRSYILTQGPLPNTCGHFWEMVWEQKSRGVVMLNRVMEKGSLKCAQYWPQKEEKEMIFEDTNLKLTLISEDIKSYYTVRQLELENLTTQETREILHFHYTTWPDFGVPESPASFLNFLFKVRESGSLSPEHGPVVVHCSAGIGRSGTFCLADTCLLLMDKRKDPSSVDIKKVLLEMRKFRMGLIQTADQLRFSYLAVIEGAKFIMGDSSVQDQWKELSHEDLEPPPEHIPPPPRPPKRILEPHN
Procedure, shortened: (§1)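 Truncated enzymes (PTP1B 1–351, TCPTP 1–317) expressed in E. coli BL21(DE3), purified by Ni-affinity and anion-exchange. Reactions held 50 nM enzyme, 50 μg/mL BSA and terpenoid at 0.5–500 μM in 50 mM HEPES pH 7.3 with 10% DMSO for 1 h at 22 °C. 20 mM pNPP started the reaction; A405 read every 30 s over 8 min. Initial rates came from a standard curve, and IC50 from a Hill-equation fit. Selectivity was taken as the TCPTP/PTP1B IC50 ratio.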

[2] = biological target: T2, TCPTP (Homo sapiens, UniProt P17706); assay: pNPP enzyme kinetics, inhibition by amorphadiene; format: biochemical; settings: read-out: IC50 for TCPTP; wild type, pNPP substrate, this study
T2 sequence (P17706 1-317): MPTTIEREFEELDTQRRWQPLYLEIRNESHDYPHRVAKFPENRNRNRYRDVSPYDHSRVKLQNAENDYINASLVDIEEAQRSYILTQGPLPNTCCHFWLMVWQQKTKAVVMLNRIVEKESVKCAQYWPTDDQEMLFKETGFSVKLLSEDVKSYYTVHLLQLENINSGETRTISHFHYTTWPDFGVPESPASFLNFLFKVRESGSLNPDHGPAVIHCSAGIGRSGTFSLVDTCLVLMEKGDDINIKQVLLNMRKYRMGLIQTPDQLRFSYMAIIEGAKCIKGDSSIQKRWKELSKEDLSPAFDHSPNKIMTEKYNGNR
Procedure, shortened: as §1

[3] = biological target: T3, PTP1B L158F (Homo sapiens, UniProt P18031, L158F); assay: pNPP enzyme kinetics, L158F variant; format: biochemical; settings: PTP1B L158F vs wild type
T3 sequence (P18031 1-321 L158F): T1 sequence (P18031 1-321) with L158F

[4] = biological target: T4, TCPTP L158F (Homo sapiens, UniProt P17706, L158F); assay: pNPP enzyme kinetics, L158F variant; format: biochemical; settings: TCPTP L158F vs wild type
T4 sequence (P17706 1-317 L158F): T2 sequence (P17706 1-317) with L158F

[5] = biological target: T5, PTP1B M282K (Homo sapiens, UniProt P18031, M282K); assay: pNPP enzyme kinetics, M282K variant; format: biochemical; settings: PTP1B M282K vs wild type
T5 sequence (P18031 1-321 M282K): T1 sequence (P18031 1-321) with M282K
Procedure, shortened: (§2)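 Catalytic-domain constructs (PTP1B 1–351, TCPTP 1–317), with mutations made by Gibson assembly, expressed in E. coli BL21(DE3) and purified by Ni-affinity then anion exchange. Enzyme at 50 nM with 50 μg/mL BSA and test compound (0.5–500 μM) in 50 mM HEPES pH 7.3 with 10% DMSO, preincubated 1 h at 22 °C. Started with 20 mM pNPP; A405 read every 30 s for 8 min. IC50 from a Hill fit of initial rates.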

[6] = biological target: T6, PTP1B Q290R (Homo sapiens, UniProt P18031, Q290R); assay: pNPP enzyme kinetics, Q290R variant; format: biochemical; settings: PTP1B Q290R vs wild type
T6 sequence (P18031 1-321 Q290R): T1 sequence (P18031 1-321) with Q290R
Procedure, shortened: as §2

[7] = biological target: T7, TCPTP K280M (Homo sapiens, UniProt P17706, K280M); assay: pNPP enzyme kinetics, K280M variant; format: biochemical; settings: TCPTP K280M vs wild type
T7 sequence (P17706 1-317 K280M): T2 sequence (P17706 1-317) with K280M
Procedure, shortened: as §2

[8] = biological target: T8, TCPTP R288Q (Homo sapiens, UniProt P17706, R288Q); assay: pNPP enzyme kinetics, R288Q variant; format: biochemical; settings: TCPTP R288Q vs wild type
T8 sequence (P17706 1-317 R288Q): T2 sequence (P17706 1-317) with R288Q
Procedure, shortened: as §2

[9] = biological target: T1, PTP1B; settings: cited from earlier work; for selectivity: inhibits PTP1B more potently than TCPTP (fold): PTP1B over TCPTP
[10] = biological target: T2, TCPTP; settings: read-out: IC50 for TCPTP; previously reported; cited from earlier work
[11] = biological target: T1, PTP1B; settings: MD simulation, cited from earlier work

Row | SMILES | IC50 ([1]; read-out: IC50 for PTP1B, wild type, pNPP substrate) [µM] | IC50 ratio (TCPTP/PTP1B), metric for selectivity [1] | IC50 [2] [µM] | IC50 of L158F mutant compared with wild type [3] | IC50 of L158F mutant compared with wild type [4] | effect of mutation on potency (IC50) [5] | effect of mutation on potency (IC50) [6] | effect of mutation on IC50 [7] | effect of mutation on IC50 [8] | selectivity: inhibits PTP1B more potently than TCPTP (fold) [9] | IC50 ratio (TCPTP/PTP1B), metric for selectivity ([9]; previously reported) | IC50 ([9]; read-out: IC50 for PTP1B, previously reported) [µM] | IC50 [10] [µM] | occupancy of the β site (loc4), observed trajectories ([11]; PTP1B with disordered α7 helix) [%] | occupancy of the β site (loc4), observed trajectories ([11]; PTP1B with truncated α7 helix) [%]
1 | C=C(C)[C@@H]1CC[C@@H](C)[C@@H]2CCC(C)=C[C@@H]21 [AD, amorphadiene] | 7.7 ± 2.4 | 3.5 ± 1.8 | 27 ± 11.2 | indistinguishable between wild-type and mutant enzymes | indistinguishable between wild-type and mutant enzymes | reduced potency | reduced potency | no effect on the IC50 | no effect on the IC50 | 5–8 × | 6.6 ± 1.8 | 53 ± 8 | 349 ± 77 | 0 | 88
2 | CC(C)=CCC=C(C)C1CC=C(C)CC1 (stereo not drawn) [AB, α-bisabolene] | – | – | – | – | – | – | – | – | – | 5–8 × | – | – | – | – | –
